# According to ChEMBL document CHEMBL1140685, “Synthesis and antitrichinellosis activity of some bis(benzimidazol-2-yl)amines” (2007):
# Experiments:
# Type in all cases: functional
# Trichinella spiralis [1] = assay: Antitrichinellosis activity against Trichinella spiralis larvae at 50 ug/ml after 24 hrs by Campbell's method
# How it was run: (§1)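 Encapsulated T. spiralis larvae were held at 150 per 1 ml physiological solution with compound dissolved in DMSO–water. Incubation was at 37 °C in a humid thermostatted chamber. Larval vitality was scored by stereomicroscope at 24 and 48 h after treatment.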
# Trichinella spiralis [2] = assay: Antitrichinellosis activity against Trichinella spiralis larvae at 100 ug/ml after 24 hrs by Campbell's method; how it was run: as §1
# Trichinella spiralis [3] = assay: Antitrichinellosis activity against Trichinella spiralis larvae at 200 ug/ml after 24 hrs by Campbell's method; how it was run: as §1
# Trichinella spiralis [4] = assay: Antitrichinellosis activity against Trichinella spiralis larvae at 50 ug/ml after 48 hrs by Campbell's method; how it was run: as §1
# Trichinella spiralis [5] = assay: Antitrichinellosis activity against Trichinella spiralis larvae at 100 ug/ml after 48 hrs by Campbell's method; how it was run: as §1
# Trichinella spiralis [6] = assay: Antitrichinellosis activity against Trichinella spiralis larvae at 200 ug/ml after 48 hrs by Campbell's method; how it was run: as §1
# Trichinella spiralis [7] = assay: Antitrichinellosis activity against Trichinella spiralis intestinal phase larvae in mouse at 50 mg/kg, po after 3 days
# How it was run: (§2)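 White immature mice each infected with 150 Trichinella larvae, five mice per group. Oral dosing by thin metallic probe into the oesophagus as DMSO solution, once daily for 3 days starting on day 3 after infection. Controls were untreated mice and mice given albendazole at 100 mg/kg. Read-out was microscopic examination of small-intestine contents after autopsy for larvae.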
# Trichinella spiralis [8] = assay: Antitrichinellosis activity against Trichinella spiralis intestinal phase larvae in mouse at 100 mg/kg, po after 3 days; how it was run: as §2
Structure (SMILES),Efficacy (Trichinella spiralis [1]),Efficacy (Trichinella spiralis [2]),Efficacy (Trichinella spiralis [3]),Efficacy (Trichinella spiralis [4]),Efficacy (Trichinella spiralis [5]),Efficacy (Trichinella spiralis [6]),Efficacy (Trichinella spiralis [7]),Efficacy (Trichinella spiralis [8])
Cn1c(Nc2nc3ccccc3n2C)nc2ccccc21,8.8%,17.3%,45.7%,14%,18.3%,67.9%,,
CCCn1c(Nc2nc3ccccc3n2CCC)nc2ccccc21,45.9%,81.2%,100%,58.6%,95.3%,100%,100%,100%
CCCn1c(Nc2nc3ccccc3n2CC)nc2ccccc21,42%,84%,96%,46%,92.1%,100%,100%,100%
CCCSc1ccc2[nH]c(NC(=O)OC)nc2c1 [ALBENDAZOLE],10.6%,10.7%,13.3%,14.8%,15.1%,17.4%,,100%
CCCn1c(Nc2nc3ccccc3[nH]2)nc2ccccc21,12%,17.6%,67.7%,20%,34.5%,78%,,
CCn1c(Nc2nc3ccccc3n2C)nc2ccccc21,35.3%,65.7%,76.3%,65.3%,73%,84%,,
Cn1c(Nc2nc3ccccc3[nH]2)nc2ccccc21,9.1%,13.5%,30.2%,17.2%,28.3%,58.3%,,
CCn1c(Nc2nc3ccccc3[nH]2)nc2ccccc21,15.7%,20%,38.2%,25.3%,38.6%,65%,,
CCCn1c(Nc2nc3ccccc3n2C)nc2ccccc21,33.3%,73.8%,80%,43.4%,80%,88.4%,,
CCn1c(Nc2nc3ccccc3n2CC)nc2ccccc21,45.8%,92%,94%,66.3%,97.5%,98%,100%,100%
